Reference: ChEMBL document CHEMBL1629611, “Activity of levofloxacin alone and in combination with a DnaK inhibitor against gram-negative rods, including levofloxacin-resistant strains” (2009)
Bridges are numbered along the chain shown (N, C = ends). Roman numbers before positions name the chains, in order. [ ]: non-standard residue; d: D form. NMeR = CN[C@@H](CCCNC(=N)N)C(=O)O; Api = NC1(C(=O)O)CCNCC1; Dab = NCC[C@H](N)C(=O)O

Key:
Assay type in all cases: functional
[1] = tested on: Klebsiella pneumoniae; test: Antimicrobial activity against Klebsiella pneumoniae E353 by broth macrodilution method
In short: (§1)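 CLSI-approved broth macrodilution in one-quarter-strength cation-adjusted Mueller Hinton broth. Each drug was tested alone against each clinical gram-negative isolate to give the MIC. Strains were stored frozen at −70°C in double-strength skim milk before testing.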

[2] = tested on: Klebsiella pneumoniae; test: Antimicrobial activity against Klebsiella pneumoniae E354 by broth macrodilution method
In short: (§2)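 MIC by CLSI-approved broth macrodilution in one-quarter-strength cation-adjusted Mueller Hinton broth, each drug tested alone. Clinical gram-negative isolates were stored frozen at −70°C in double-strength skim milk before testing.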

[3] = tested on: Klebsiella pneumoniae; test: Antimicrobial activity against Klebsiella pneumoniae E363 by broth macrodilution method; in short: as §2
[4] = tested on: Klebsiella pneumoniae; test: Antimicrobial activity against Klebsiella pneumoniae E364 by broth macrodilution method; in short: as §1
[5] = tested on: Klebsiella pneumoniae; test: Antimicrobial activity against Klebsiella pneumoniae E367 by broth macrodilution method; in short: as §1
[6] = tested on: Klebsiella pneumoniae; test: Antimicrobial activity against Klebsiella pneumoniae E368 by broth macrodilution method; in short: as §1
[7] = tested on: Klebsiella pneumoniae; test: Antimicrobial activity against Klebsiella pneumoniae E369 by broth macrodilution method; in short: as §1
[8] = tested on: Klebsiella pneumoniae; test: Antimicrobial activity against Klebsiella pneumoniae E370 by broth macrodilution method; in short: as §1
[9] = tested on: Klebsiella pneumoniae; test: Antimicrobial activity against Klebsiella pneumoniae E371 by broth macrodilution method; in short: as §1
[10] = tested on: Klebsiella pneumoniae; test: Antimicrobial activity against Klebsiella pneumoniae E372 by broth macrodilution method; in short: as §1
[11] = tested on: Klebsiella pneumoniae; test: Antimicrobial activity against Klebsiella pneumoniae E411 by broth macrodilution method; in short: as §1
[12] = tested on: Klebsiella pneumoniae; test: Antimicrobial activity against Klebsiella pneumoniae E422 by broth macrodilution method; in short: as §2
[13] = tested on: Klebsiella pneumoniae; test: Antimicrobial activity against Klebsiella pneumoniae E426 by broth macrodilution method; in short: as §1
[14] = tested on: Klebsiella pneumoniae; test: Antimicrobial activity against Klebsiella pneumoniae E427 by broth macrodilution method; in short: as §1
[15] = tested on: Klebsiella pneumoniae; test: Antimicrobial activity against Klebsiella pneumoniae E431 by broth macrodilution method; in short: as §1
[16] = tested on: Klebsiella pneumoniae; test: Antimicrobial activity against Klebsiella pneumoniae E433 by broth macrodilution method; in short: as §2
[17] = tested on: Escherichia coli; test: Antimicrobial activity against Escherichia coli E351 by broth macrodilution method; in short: as §2
[18] = tested on: Escherichia coli; test: Antimicrobial activity against Escherichia coli E393 by broth macrodilution method; in short: as §2
[19] = tested on: Escherichia coli; test: Antimicrobial activity against Escherichia coli E394 by broth macrodilution method; in short: as §1
[20] = tested on: Escherichia coli; test: Antimicrobial activity against Escherichia coli E395 by broth macrodilution method; in short: as §2
[21] = tested on: Escherichia coli; test: Antimicrobial activity against Escherichia coli E396 by broth macrodilution method; in short: as §2
[22] = tested on: Escherichia coli; test: Antimicrobial activity against Escherichia coli E408 by broth macrodilution method; in short: as §1
[23] = tested on: Escherichia coli; test: Antimicrobial activity against Escherichia coli E409 by broth macrodilution method; in short: as §1
[24] = tested on: Escherichia coli; test: Antimicrobial activity against Escherichia coli E410 by broth macrodilution method; in short: as §2
[25] = tested on: Escherichia coli; test: Antimicrobial activity against Escherichia coli E412 by broth macrodilution method; in short: as §1
[26] = tested on: Escherichia coli; test: Antimicrobial activity against Escherichia coli E413 by broth macrodilution method; in short: as §1
[27] = tested on: Escherichia coli; test: Antimicrobial activity against Escherichia coli E424 by broth macrodilution method; in short: as §1
[28] = tested on: Escherichia coli; test: Antimicrobial activity against Escherichia coli E425 by broth macrodilution method; in short: as §1
[29] = tested on: Escherichia coli; test: Antimicrobial activity against Escherichia coli E430 by broth macrodilution method; in short: as §1
[30] = tested on: Escherichia coli; test: Antimicrobial activity against Escherichia coli E434 by broth macrodilution method; in short: as §1
[31] = tested on: Escherichia coli; test: Antimicrobial activity against Escherichia coli E435 by broth macrodilution method; in short: as §1
[32] = tested on: Escherichia coli; test: Antimicrobial activity against Escherichia coli E436 by broth macrodilution method; in short: as §1
[33] = tested on: Enterobacter cloacae; test: Antimicrobial activity against Enterobacter cloacae E373 by broth macrodilution method; in short: as §2
[34] = tested on: Enterobacter cloacae; test: Antimicrobial activity against Enterobacter cloacae E397 by broth macrodilution method; in short: as §2
[35] = tested on: Citrobacter freundii; test: Antimicrobial activity against Citrobacter freundii E384 by broth macrodilution method; in short: as §2
[36] = tested on: Citrobacter freundii; test: Antimicrobial activity against Citrobacter freundii E400 by broth macrodilution method; in short: as §1
[37] = tested on: Pseudomonas aeruginosa; test: Antimicrobial activity against Pseudomonas aeruginosa P335 by broth macrodilution method; in short: as §2
[38] = tested on: Klebsiella pneumoniae; test: Antimicrobial activity against Klebsiella pneumoniae E356 by broth macrodilution method; in short: as §2
[39] = tested on: Klebsiella pneumoniae; test: Antimicrobial activity against Klebsiella pneumoniae E362 by broth macrodilution method; in short: as §2
[40] = tested on: Klebsiella pneumoniae; test: Antimicrobial activity against Klebsiella pneumoniae E366 by broth macrodilution method; in short: as §2
[41] = tested on: Klebsiella pneumoniae; test: Antimicrobial activity against Klebsiella pneumoniae E418 by broth macrodilution method; in short: as §2
[42] = tested on: Klebsiella pneumoniae; test: Antimicrobial activity against Klebsiella pneumoniae E428 by broth macrodilution method; in short: as §2
[43] = tested on: Klebsiella pneumoniae; test: Antimicrobial activity against Klebsiella pneumoniae E432 by broth macrodilution method; in short: as §2
[44] = tested on: Escherichia coli; test: Antimicrobial activity against Escherichia coli E341 by broth macrodilution method; in short: as §2
[45] = tested on: Escherichia coli; test: Antimicrobial activity against Escherichia coli E342 by broth macrodilution method; in short: as §2
[46] = tested on: Escherichia coli; test: Antimicrobial activity against Escherichia coli E346 by broth macrodilution method; in short: as §2
[47] = tested on: Escherichia coli; test: Antimicrobial activity against Escherichia coli E437 by broth macrodilution method; in short: as §2
[48] = tested on: Escherichia coli; test: Antimicrobial activity against Escherichia coli E438 by broth macrodilution method; in short: as §2
[49] = tested on: Escherichia coli; test: Antimicrobial activity against Escherichia coli E439 by broth macrodilution method; in short: as §2
[50] = tested on: Pseudomonas aeruginosa; test: Antimicrobial activity against Pseudomonas aeruginosa P330 by broth macrodilution method; in short: as §2

C[C@H]1COc2c(N3CCN(C)CC3)c(F)cc3c(=O)c(C(=O)O)cn1c23.C[C@H]1COc2c(N3CCN(C)CC3)c(F)cc3c(=O)c(C(=O)O)cn1c23.O [LEVOFLOXACIN]
MIC [1]: 0.25 µg/mL | MIC [2]: 16 µg/mL | MIC [3]: 0.06 µg/mL | MIC [4]: 2 µg/mL | MIC [5]: 0.25 µg/mL | MIC [6]: 8 µg/mL | MIC [7]: 64 µg/mL | MIC [8]: 32 µg/mL | MIC [9]: 32 µg/mL | MIC [10]: 0.25 µg/mL | MIC [11]: 2 µg/mL | MIC [12]: 16 µg/mL | MIC [13]: 4 µg/mL | MIC [14]: 2 µg/mL | MIC [15]: 4 µg/mL | MIC [16]: 16 µg/mL | MIC [17]: 16 µg/mL | MIC [18]: 16 µg/mL | MIC [19]: 32 µg/mL | MIC [20]: 16 µg/mL | MIC [21]: 16 µg/mL | MIC [22]: 32 µg/mL | MIC [23]: 8 µg/mL | MIC [24]: 4 µg/mL | MIC [25]: 8 µg/mL | MIC [26]: 8 µg/mL | MIC [27]: 0.25 µg/mL | MIC [28]: 2 µg/mL | MIC [29]: 0.125 µg/mL | MIC [30]: 0.125 µg/mL | MIC [31]: 0.125 µg/mL | MIC [32]: 0.125 µg/mL | MIC [33]: 0.06 µg/mL | MIC [34]: 16 µg/mL | MIC [35]: 0.125 µg/mL | MIC [36]: 32 µg/mL | MIC [37]: 16 µg/mL

I: H-[Api]DKGSYLPRPTPPRPIYN[NMeR]N[Dab]-NH2 / II: H-[Api]DKGSYLPRPTPPRPIYN[NMeR]N (amide I:21-II:C)
MIC [1]: 4 µg/mL | MIC [2]: 8 µg/mL | MIC [38]: 8 µg/mL | MIC [39]: 4 µg/mL | MIC [3]: 4 µg/mL | MIC [4]: 8 µg/mL | MIC [40]: 16 µg/mL | MIC [5]: 16 µg/mL | MIC [6]: 8 µg/mL | MIC [7]: 8 µg/mL | MIC [8]: 4 µg/mL | MIC [9]: 32 µg/mL | MIC [10]: 4 µg/mL | MIC [11]: 8 µg/mL | MIC [41]: 8 µg/mL | MIC [12]: 32 µg/mL | MIC [13]: 4 µg/mL | MIC [14]: 8 µg/mL | MIC [42]: 8 µg/mL | MIC [15]: 4 µg/mL | MIC [43]: 128 µg/mL | MIC [16]: 8 µg/mL | MIC [44]: 16 µg/mL | MIC [45]: 256 µg/mL | MIC [46]: 64 µg/mL | MIC [17]: 32 µg/mL | MIC [18]: 16 µg/mL | MIC [19]: 32 µg/mL | MIC [20]: 32 µg/mL | MIC [21]: 16 µg/mL | MIC [22]: 16 µg/mL | MIC [23]: 16 µg/mL | MIC [24]: 4 µg/mL | MIC [25]: 8 µg/mL | MIC [26]: 32 µg/mL | MIC [27]: 64 µg/mL | MIC [28]: 32 µg/mL | MIC [29]: 16 µg/mL | MIC [30]: 8 µg/mL | MIC [31]: 8 µg/mL | MIC [32]: 8 µg/mL | MIC [47]: 4 µg/mL | MIC [48]: 8 µg/mL | MIC [49]: 8 µg/mL | MIC [33]: 4 µg/mL | MIC [34]: 8 µg/mL | MIC [35]: 512 µg/mL | MIC [36]: 8 µg/mL | MIC [50]: 256 µg/mL | MIC [37]: 128 µg/mL
